Screening data: PubChem, several laboratories
Compounds with a hit are over-represented: about 1.3% of the library has one in this group of screens.
ASAP1 GAP inh = blocks human ASAP1-stimulated Arf1 GTP hydrolysis; Q9ULH1; GDP FP detection; inhibition, % at 16.5 µM; 360,000 tested, 0.19% active; AID 624377; in the data active means inhibition above about 25%;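 further: 0% = vehicle with enzyme and substrate and 100% = no enzyme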
TDP2 absorb = blocks human TDP2 phosphodiesterase activity; AID 720702; 370,000 tested, 0.34% active; O95551; inhibition, % at 12.8 µM; recombinant TDP2, T5PNP hydrolysis, p-nitrophenol absorbance 415 nm;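 active means inhibition above the mean of all tested compounds plus 3 SD, set per campaign, cut at about 25% in these data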;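 further: 0% = DMSO with enzyme and 100% = buffer with substrate but no TDP2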
Target sequence (O95551 whole entry, looked up): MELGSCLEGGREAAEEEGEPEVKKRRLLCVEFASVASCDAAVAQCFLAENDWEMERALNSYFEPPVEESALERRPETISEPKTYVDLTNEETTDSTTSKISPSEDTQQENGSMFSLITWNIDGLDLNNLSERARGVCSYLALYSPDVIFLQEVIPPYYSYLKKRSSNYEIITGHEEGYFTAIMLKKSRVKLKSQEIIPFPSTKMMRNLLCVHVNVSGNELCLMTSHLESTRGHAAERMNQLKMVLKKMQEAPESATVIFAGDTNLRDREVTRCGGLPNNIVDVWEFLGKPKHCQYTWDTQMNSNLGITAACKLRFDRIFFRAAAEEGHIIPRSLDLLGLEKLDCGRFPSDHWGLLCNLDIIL
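Assay system: Recombinant human TDP2 | Quantity: 120 nM TDP2 per well | Incubation: 2 h at 37 °C | Signal: Epi absorbance | Evaluation: Percent inhibition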
ARFGAP1 inh = inhibitors of rat ARFGAP1 | 360,000 tested, 0.26% active | Arfgap1-stimulated ARF1 GTP hydrolysis, GDP FP detection | inhibition, % at 16.5 µM | Q62848;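 active means inhibition above a per-plate limit, mean inhibition of low control wells plus 3 SD, cut at about 25% in these data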;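 further: 0% = DMSO wells with enzyme and 100% = wells lacking Arfgap1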
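Material: rat Arfgap1 GAP domain (His6, aa 1-136), purified enzyme. Also added: human ARF1(Δ1-17)-GTP substrate. Compound dosing: 16.5 µM single point, 1.26% DMSO. Timing: enzyme reaction 120 min at 25 °C after 20 min preincubation. Signal: GDP detection by fluorescence polarization. Read-out basis: percent inhibition of GAP-stimulated GDP formation, scaled between DMSO and no-Arfgap1 medians.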
Casp6 inh = inhibitors of human caspase-6 | purified caspase-6, Z-VEID-R110 cleavage fluorescence | inhibition, % at 12.5 µM | 350,000 tested, 0.53% active | AID 686996;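 active means mean inhibition across replicates at least about 35%, with every replicate also reaching that limit, limit read from the data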;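 further: 0% = median of neutral control wells and 100% = no fluorescence left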
Target sequence (P55212 24-179 limits assumed): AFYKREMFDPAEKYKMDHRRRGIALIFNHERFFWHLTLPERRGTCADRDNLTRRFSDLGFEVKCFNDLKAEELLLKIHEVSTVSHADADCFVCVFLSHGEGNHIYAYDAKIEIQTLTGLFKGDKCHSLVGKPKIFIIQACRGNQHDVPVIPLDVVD
Target sequence (P55212 194-293 limits assumed): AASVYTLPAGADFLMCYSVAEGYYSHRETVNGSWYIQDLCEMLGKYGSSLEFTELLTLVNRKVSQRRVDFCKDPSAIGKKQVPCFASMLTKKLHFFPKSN
LEDGF integ inh = blocks HIV-1 LEDGF/p75-dependent DNA integration | TR-FRET IN-LEDGF/p75 DNA integration, Eu/Cy5 | inhibition, % at 3.7 µM | 370,000 tested, 0.64% active | AID 743269;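 active means inhibition above the screen-wide mean plus 3 SD, cut at about 13% in these data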;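 further: signal is the Cy5 over europium emission ratio at 671 and 618 nm; 0% = plate median of compound wells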
IN multimer up = HIV-1 integrase multimerization activation, counter-screen; shares compounds with LEDGF integ inh; TR-FRET HIV-1 integrase multimerization, biochemical; activation, % at 7.7 µM; 2,000 tested, 17% active; in the data active means activation above about 8.9%
TR-FRET interf = TR-FRET optical interference, LEDGF/p75 integration counter-screen; shares compounds with LEDGF integ inh; TR-FRET optical interference counterscreen, HIV-1 IN multimerization; inhibition, % at 7.7 µM; 2,000 tested, under 10 active; AID 1053135;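 active means inhibition above the mean over all tested compounds plus 3 SD, which no compound reached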;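 further: 0% = integrase with antibodies and DMSO and 100% = antibodies without integrase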
IN-LEDGF confirm = confirmation of HIV-1 LEDGF/p75-dependent integration inhibitors. shares compounds with LEDGF integ inh. TR-FRET LEDGF/p75-dependent HIV-1 integration, biochemical. inhibition, % at 3.7 µM. 2,000 tested, 36% active; in the data active means inhibition above about 14%
* = called active by the depositor.

CNC[C@H]1OCCCC[C@@H](C)Oc2ccc(NS(=O)(=O)c3ccc(C)cc3)cc2C(=O)N([C@@H](C)CO)C[C@H]1C was read as Casp6 inh -2.
Screening CCOC(=O)c1cnc2ccc(C(=O)OC)cc2c1NCCCN1CCOCC1 returned ASAP1 GAP inh -19, TDP2 absorb -8, ARFGAP1 inh -6, Casp6 inh -1 and LEDGF integ inh 2.
`CO[C@H](CN(C)C(=O)c1ccc2c(c1)OCO2)[C@H](C)CN([C@@H](C)CO)S(=O)(=O)c1ccc(C)cc1` gave Casp6 inh -1.
Cc1cc(C(F)(F)F)nn1CC(=O)NNC(=S)NCC(C)C was read as ASAP1 GAP inh 0, TDP2 absorb -2, ARFGAP1 inh -12 and LEDGF integ inh 1.
`C/C(=N\NC(=O)c1ccccc1O)c1ccc(Br)s1` gave ASAP1 GAP inh -8, TDP2 absorb -3, ARFGAP1 inh -4, Casp6 inh -1 and LEDGF integ inh 4.
`N#Cc1c(NC(=O)CSc2ncnc3sccc23)oc(-c2ccco2)c1-c1ccco1` gave ASAP1 GAP inh 5, TDP2 absorb 6, ARFGAP1 inh 15, LEDGF integ inh 27*, IN multimer up 14*, TR-FRET interf -48 and IN-LEDGF confirm 58*.
COc1ccc(-n2c(SCC(=O)Nc3ccccc3)nc(O)cc2=O)cc1 was read as ASAP1 GAP inh -6, TDP2 absorb 0, ARFGAP1 inh -2, Casp6 inh 4, LEDGF integ inh 53*, IN multimer up 0, TR-FRET interf -1 and IN-LEDGF confirm -3.
`C[C@H](CO)N1C[C@H](C)[C@H](CN(C)C(=O)Nc2ccc(F)cc2)OCCCC[C@H](C)Oc2ccc(NC(=O)Cc3ccccc3)cc2C1=O` gave Casp6 inh 4.
Screening CNc1ccc(Br)cc(C(=O)/C=C/c2ccc(OC)cc2)c1=O returned ASAP1 GAP inh 1, TDP2 absorb -7, ARFGAP1 inh -9, LEDGF integ inh 30*, IN multimer up 3, TR-FRET interf -16 and IN-LEDGF confirm 27*.
Screening O=C(CSc1nc2ccccc2o1)NC(=O)NCc1ccccc1 returned ASAP1 GAP inh -2, TDP2 absorb 1, ARFGAP1 inh 1, LEDGF integ inh 29*, IN multimer up 1, TR-FRET interf -4 and IN-LEDGF confirm 0.
`CC(=O)Nc1ccc(C(=O)/C=C/c2ccco2)cc1` gave ASAP1 GAP inh 4, TDP2 absorb -2, ARFGAP1 inh -7, LEDGF integ inh 28*, IN multimer up 12*, TR-FRET interf -61 and IN-LEDGF confirm 35*.
`Cc1ccc(-n2ccnc(SCC(=O)NCCc3ccccc3)c2=O)cc1F` gave ASAP1 GAP inh 6, TDP2 absorb -10, ARFGAP1 inh 1, Casp6 inh -3, LEDGF integ inh 17*, IN multimer up 3, TR-FRET interf -10 and IN-LEDGF confirm -9.
`O=C(NCC(=O)N1CCCC1)c1ccc(Br)cc1` gave ASAP1 GAP inh -5, TDP2 absorb 10, ARFGAP1 inh -13, Casp6 inh 0 and LEDGF integ inh 0.
CCOc1ccc2nc(NC(=O)c3cccc(N4C(=O)CCC4=O)c3)sc2c1 was read as ASAP1 GAP inh 1, TDP2 absorb 0, ARFGAP1 inh 8, Casp6 inh -2 and LEDGF integ inh -3.
For CC1=NN(c2ccccc2)C(=O)/C1=C/c1cccc(C)c1 the results were ASAP1 GAP inh 0, TDP2 absorb 79*, ARFGAP1 inh 9, Casp6 inh -2, LEDGF integ inh 16*, IN multimer up 1, TR-FRET interf -4 and IN-LEDGF confirm 2.
Cc1ccc(Sc2ccc(/C=C3/C(=O)NN(c4ccccc4)C3=O)o2)cc1 was read as ASAP1 GAP inh 3, TDP2 absorb -20, ARFGAP1 inh -12, Casp6 inh 24 and LEDGF integ inh 5.
For Cc1nc2ccccc2n2c(O)c(CC(=O)O)cc12 the results were ASAP1 GAP inh 1, TDP2 absorb 8, ARFGAP1 inh -19, LEDGF integ inh 23*, IN multimer up 7, TR-FRET interf -34 and IN-LEDGF confirm 17*.
Cc1ccc(C)n1-c1nnc(N2CCC(C(=O)N3CCN(C)CC3)CC2)s1 was read as ASAP1 GAP inh 4, TDP2 absorb -7, ARFGAP1 inh 2, Casp6 inh -105 and LEDGF integ inh -2.
Screening COc1ccc(C(=O)N2N=C3CC(C)(C)OCC3C2c2ccccc2)cc1 (stereo unspecified) returned ASAP1 GAP inh -16, TDP2 absorb -10, ARFGAP1 inh 2, Casp6 inh 1, LEDGF integ inh 66*, IN multimer up 0, TR-FRET interf 1 and IN-LEDGF confirm -7.
`CCOC(=O)C1(CCOc2ccccc2)CCN(Cc2ccc(CO)o2)CC1` gave ASAP1 GAP inh 2, TDP2 absorb 0, ARFGAP1 inh -6, Casp6 inh 1, LEDGF integ inh 18*, IN multimer up 0, TR-FRET interf -2 and IN-LEDGF confirm 1.
`CSc1nc(NCCOCCO)c2sc3nc(-c4ccco4)c4c(c3c2n1)CCC4` gave ASAP1 GAP inh 7, TDP2 absorb -10, ARFGAP1 inh -10, LEDGF integ inh 26*, IN multimer up 0, TR-FRET interf 2 and IN-LEDGF confirm 15*.
CS/C(N)=N/N=C/c1cc(Br)cc(Br)c1O was read as ASAP1 GAP inh -2, TDP2 absorb -24, ARFGAP1 inh 11, Casp6 inh 0 and LEDGF integ inh 4.
Screening O=C(Nc1ccc(Cl)cc1)N1CCSC1=NCc1ccccc1 returned ASAP1 GAP inh 5, TDP2 absorb 2, ARFGAP1 inh 5, Casp6 inh -3 and LEDGF integ inh -4.
CCc1ccc(N2C=C(C(=O)OC)C(c3cccc4ccccc34)C(C#N)=C2N)cc1 (stereo unspecified) was read as ASAP1 GAP inh 3, TDP2 absorb -10, ARFGAP1 inh -2, Casp6 inh -2, LEDGF integ inh 22*, IN multimer up 1, TR-FRET interf -3 and IN-LEDGF confirm 4.
